For data set [1], the target named is Dual specificity mitogen-activated protein kinase kinase 1 (Homo sapiens, UniProt Q02750). Kind of data set: Inhibition of full length recombinant human His-tagged MEK1 expressed in baculovirus expression system after 1 hr by TR-FRET based LanthaScreen assay.
Data set [2] is described as follows: Half life in mouse liver microsomes by LC-MS/MS analysis. In kind it is ADME.
Data set [3] concerns the target Mitogen-activated protein kinase 1 (Homo sapiens, UniProt P28482). Put plainly: Inhibition of full length recombinant human GST-tagged ERK2 expressed in Escherichia coli using Ser/Thr 03 as substrate after 1 hr by Z'-Lyte assay. The essentials:
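Z'-Lyte FRET activity assay run per the supplier's protocol, with ATP near the kinase's Km.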

Data set [4] deals with T1, Mitogen-activated protein kinase kinase kinase 7 (Homo sapiens, UniProt O43318).
T1 sequence (O43318 whole entry): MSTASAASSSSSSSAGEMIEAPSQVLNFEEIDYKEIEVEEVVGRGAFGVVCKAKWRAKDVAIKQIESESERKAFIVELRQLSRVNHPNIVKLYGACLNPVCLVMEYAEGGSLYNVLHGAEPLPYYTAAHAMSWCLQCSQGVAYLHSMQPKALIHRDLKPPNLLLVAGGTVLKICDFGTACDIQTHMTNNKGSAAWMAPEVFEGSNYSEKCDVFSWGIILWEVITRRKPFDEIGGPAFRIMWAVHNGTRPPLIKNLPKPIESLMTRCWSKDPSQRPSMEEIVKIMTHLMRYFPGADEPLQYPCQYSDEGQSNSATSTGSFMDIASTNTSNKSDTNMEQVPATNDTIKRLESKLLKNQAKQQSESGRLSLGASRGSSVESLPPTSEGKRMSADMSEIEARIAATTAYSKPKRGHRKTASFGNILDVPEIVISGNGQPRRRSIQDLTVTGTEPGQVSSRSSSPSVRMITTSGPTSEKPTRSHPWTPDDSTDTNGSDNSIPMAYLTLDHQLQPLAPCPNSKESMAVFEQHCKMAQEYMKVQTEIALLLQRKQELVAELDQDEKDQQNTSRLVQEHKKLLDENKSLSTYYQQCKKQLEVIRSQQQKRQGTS
Kind of data set: Inhibition of full length recombinant human GST-tagged TAK1 expressed in baculovirus expression system after 1 hr by TR-FRET based LanthaScreen assay. Background: TR-FRET usually uses a lanthanide donor and a delayed reading to cut background.

The target of data set [5] is T1, Mitogen-activated protein kinase kinase kinase 7. Put plainly: Time-dependent inhibition of TAB1 fused TAK1 (unknown origin) using FAM-LRRKtide as substrate by mobility shift assay.
The target of data set [6] is T2, Mitogen-activated protein kinase kinase kinase 7 (Homo sapiens) (UniProt O43318).
T2 sequence (whole entry): T1 sequence (O43318 whole entry)

For data set [7], the target named is T2, Mitogen-activated protein kinase kinase kinase 7 (Homo sapiens). Kind of data set: Binding affinity to full length recombinant human GST-tagged TAK1 expressed in baculovirus expression system assessed as labeling of Cys-174 residue after 1 hr by mass spectrometric analysis.
Data set [8] addresses T3, Mitogen-activated protein kinase kinase kinase 3 (Homo sapiens) (UniProt Q99759).
T3 sequence (whole entry): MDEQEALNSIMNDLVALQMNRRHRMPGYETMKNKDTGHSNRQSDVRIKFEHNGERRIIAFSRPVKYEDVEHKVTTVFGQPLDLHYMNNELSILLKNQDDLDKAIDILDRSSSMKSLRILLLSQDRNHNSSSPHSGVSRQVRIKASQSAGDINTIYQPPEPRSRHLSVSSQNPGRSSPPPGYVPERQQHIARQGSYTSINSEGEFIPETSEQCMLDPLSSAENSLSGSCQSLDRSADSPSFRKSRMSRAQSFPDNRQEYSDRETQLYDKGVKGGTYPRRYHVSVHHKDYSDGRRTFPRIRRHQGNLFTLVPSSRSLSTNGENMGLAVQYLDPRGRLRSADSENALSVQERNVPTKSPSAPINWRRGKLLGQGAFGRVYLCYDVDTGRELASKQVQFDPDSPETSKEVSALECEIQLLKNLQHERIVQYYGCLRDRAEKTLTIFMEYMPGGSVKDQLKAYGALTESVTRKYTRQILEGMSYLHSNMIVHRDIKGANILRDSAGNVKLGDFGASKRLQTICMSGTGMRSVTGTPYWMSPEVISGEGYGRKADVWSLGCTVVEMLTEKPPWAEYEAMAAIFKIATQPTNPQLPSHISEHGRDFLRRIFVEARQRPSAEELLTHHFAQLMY
Put plainly: Inhibition of human MAP3K3 (E320 to Y626 residues) expressed in mammalian expression system at 1 uM by KINOMEScan assay. Summed up:
(§1)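 KINOMEscan in vitro ATP-site competition binding, screened across a 468-kinase and mutant panel at a single concentration of 1 μM. Read-out is a binding or inhibition score […].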

Data set [9] addresses Protein-tyrosine kinase 2-beta (Homo sapiens) (UniProt Q14289). Kind of data set: Inhibition of full length human PYK2 (M1 to E967 residues) expressed in bacterial expression system at 1 uM by KINOMEScan assay. The essentials:
as §1

For data set [10], the target named is Wee1-like protein kinase 2 (Homo sapiens) (UniProt P0C1S8). Put plainly: Inhibition of human WEE2 (M204 to K492 residues) expressed in bacterial expression system at 1 uM by KINOMEScan assay. Summed up:
as §1

Data set [11] addresses Wee1-like protein kinase (Homo sapiens) (UniProt P30291). Kind of data set: Inhibition of human WEE1 (M291 to K575 residues) expressed in bacterial expression system at 1 uM by KINOMEScan assay. The essentials: as §1
Data set [12] addresses T4, Mitogen-activated protein kinase kinase kinase 2 (Homo sapiens) (UniProt Q9Y2U5).
T4 sequence (whole entry): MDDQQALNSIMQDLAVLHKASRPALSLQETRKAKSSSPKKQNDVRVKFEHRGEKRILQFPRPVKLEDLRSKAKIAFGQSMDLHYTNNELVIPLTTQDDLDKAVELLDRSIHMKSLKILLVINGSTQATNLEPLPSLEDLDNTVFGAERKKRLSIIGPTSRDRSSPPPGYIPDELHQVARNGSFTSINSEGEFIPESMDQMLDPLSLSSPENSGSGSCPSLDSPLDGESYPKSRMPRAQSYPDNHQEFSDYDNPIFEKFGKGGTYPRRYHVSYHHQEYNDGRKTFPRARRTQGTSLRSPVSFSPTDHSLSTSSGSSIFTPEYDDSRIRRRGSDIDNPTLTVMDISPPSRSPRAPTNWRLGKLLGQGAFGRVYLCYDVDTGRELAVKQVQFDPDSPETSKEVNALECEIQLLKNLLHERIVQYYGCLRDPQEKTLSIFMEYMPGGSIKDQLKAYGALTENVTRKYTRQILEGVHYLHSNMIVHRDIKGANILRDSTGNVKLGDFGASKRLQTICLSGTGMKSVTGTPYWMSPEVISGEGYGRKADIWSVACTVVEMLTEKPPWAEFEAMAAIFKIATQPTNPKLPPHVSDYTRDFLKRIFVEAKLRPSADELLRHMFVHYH
Kind of data set: Inhibition of human MAP3K2 (S315 to H619 residues) expressed in mammalian expression system at 1 uM by KINOMEScan assay. The essentials:
as §1

Data set [13] addresses T2, Mitogen-activated protein kinase kinase kinase 7 (Homo sapiens). Particulars: 10 uM.

The structures appear in SMILES notation. The source made the active and inactive calls. No cut-off for these calls is given here.

Mitogen-activated protein kinase 1, sequence (P28482 whole entry): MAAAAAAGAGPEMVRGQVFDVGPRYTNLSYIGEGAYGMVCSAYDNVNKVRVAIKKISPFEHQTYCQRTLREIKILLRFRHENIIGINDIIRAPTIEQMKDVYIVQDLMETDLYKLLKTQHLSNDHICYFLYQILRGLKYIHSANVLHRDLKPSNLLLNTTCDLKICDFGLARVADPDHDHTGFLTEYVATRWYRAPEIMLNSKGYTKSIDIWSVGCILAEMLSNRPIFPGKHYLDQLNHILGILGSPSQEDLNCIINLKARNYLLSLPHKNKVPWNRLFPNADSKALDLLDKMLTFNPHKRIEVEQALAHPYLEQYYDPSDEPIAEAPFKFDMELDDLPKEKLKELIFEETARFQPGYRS
Dual specificity mitogen-activated protein kinase kinase 1, sequence (Q02750 whole entry): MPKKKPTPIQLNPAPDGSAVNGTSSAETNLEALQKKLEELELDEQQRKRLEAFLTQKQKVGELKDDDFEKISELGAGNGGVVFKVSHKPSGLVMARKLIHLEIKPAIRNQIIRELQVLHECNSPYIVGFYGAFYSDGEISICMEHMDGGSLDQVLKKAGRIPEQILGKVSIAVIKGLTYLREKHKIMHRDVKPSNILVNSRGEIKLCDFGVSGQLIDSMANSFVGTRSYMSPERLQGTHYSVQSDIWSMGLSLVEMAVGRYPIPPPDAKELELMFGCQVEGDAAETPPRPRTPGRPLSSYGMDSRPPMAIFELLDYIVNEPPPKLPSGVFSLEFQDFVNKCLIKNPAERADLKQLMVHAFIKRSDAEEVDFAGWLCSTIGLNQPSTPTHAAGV
Wee1-like protein kinase (Homo sapiens), sequence (P30291 whole entry, looked up, the tested form may be a part): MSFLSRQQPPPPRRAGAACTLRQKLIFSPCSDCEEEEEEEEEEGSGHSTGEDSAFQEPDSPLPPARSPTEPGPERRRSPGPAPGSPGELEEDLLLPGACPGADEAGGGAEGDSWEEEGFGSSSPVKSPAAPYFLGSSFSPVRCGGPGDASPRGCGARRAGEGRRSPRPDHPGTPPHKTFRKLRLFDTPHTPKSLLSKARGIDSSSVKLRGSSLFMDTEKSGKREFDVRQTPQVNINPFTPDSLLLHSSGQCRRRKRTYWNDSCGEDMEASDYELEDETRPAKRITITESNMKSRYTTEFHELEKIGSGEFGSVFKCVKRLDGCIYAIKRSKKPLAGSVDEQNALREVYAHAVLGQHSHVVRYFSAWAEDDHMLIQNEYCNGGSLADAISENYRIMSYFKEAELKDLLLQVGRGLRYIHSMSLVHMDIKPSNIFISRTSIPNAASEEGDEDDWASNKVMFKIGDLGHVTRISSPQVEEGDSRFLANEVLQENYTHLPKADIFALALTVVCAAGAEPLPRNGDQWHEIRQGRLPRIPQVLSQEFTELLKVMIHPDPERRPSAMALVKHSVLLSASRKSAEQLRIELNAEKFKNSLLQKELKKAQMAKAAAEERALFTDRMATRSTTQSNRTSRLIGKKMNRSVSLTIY
Protein-tyrosine kinase 2-beta (Homo sapiens), sequence (Q14289 whole entry, looked up, the tested form may be a part): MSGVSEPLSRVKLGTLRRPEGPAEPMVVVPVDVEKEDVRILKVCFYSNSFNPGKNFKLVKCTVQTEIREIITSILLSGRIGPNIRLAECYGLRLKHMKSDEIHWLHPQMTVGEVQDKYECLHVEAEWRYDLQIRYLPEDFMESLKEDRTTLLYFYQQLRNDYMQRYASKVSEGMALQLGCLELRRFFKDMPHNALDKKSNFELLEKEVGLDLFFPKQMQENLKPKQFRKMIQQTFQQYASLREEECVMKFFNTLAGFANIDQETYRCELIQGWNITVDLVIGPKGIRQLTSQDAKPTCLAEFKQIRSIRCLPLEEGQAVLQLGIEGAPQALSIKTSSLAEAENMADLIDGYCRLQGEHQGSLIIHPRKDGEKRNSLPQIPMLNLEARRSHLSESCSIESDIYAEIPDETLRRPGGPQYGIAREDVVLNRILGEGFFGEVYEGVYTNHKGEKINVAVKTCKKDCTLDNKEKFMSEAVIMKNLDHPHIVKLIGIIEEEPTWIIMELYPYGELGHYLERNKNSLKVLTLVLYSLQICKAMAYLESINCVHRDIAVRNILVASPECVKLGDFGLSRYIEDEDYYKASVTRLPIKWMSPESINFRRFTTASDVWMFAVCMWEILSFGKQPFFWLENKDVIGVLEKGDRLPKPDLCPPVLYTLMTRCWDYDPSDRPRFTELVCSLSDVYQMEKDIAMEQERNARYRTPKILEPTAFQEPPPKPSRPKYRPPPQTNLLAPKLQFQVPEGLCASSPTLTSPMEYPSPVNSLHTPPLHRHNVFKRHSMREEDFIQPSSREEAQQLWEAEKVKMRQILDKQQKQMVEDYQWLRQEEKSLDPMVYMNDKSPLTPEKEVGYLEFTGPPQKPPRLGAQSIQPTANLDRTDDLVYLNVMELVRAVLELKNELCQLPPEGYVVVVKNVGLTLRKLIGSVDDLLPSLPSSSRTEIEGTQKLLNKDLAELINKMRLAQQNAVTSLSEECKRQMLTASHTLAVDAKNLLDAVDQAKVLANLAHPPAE
Wee1-like protein kinase 2 (Homo sapiens), sequence (P0C1S8 whole entry, looked up, the tested form may be a part): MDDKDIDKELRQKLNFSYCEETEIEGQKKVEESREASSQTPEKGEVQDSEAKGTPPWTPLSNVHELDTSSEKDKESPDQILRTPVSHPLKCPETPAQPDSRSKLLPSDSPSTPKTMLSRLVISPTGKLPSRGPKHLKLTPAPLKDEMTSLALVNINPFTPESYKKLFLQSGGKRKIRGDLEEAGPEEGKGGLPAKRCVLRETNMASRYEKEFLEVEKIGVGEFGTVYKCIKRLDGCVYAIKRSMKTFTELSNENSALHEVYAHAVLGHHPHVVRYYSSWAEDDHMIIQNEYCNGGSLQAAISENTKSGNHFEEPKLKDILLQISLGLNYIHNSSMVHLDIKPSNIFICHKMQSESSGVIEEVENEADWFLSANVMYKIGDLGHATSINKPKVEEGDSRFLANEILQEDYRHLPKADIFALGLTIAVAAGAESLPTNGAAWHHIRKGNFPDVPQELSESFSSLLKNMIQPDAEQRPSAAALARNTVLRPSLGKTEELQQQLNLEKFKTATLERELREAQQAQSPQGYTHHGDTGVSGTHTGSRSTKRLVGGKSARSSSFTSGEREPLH

What is called IC50 is the midpoint of a concentration-inhibition curve. In the case of `C=CC(=O)Oc1ccccc1Nc1nc(Nc2cccc(N3CCN(C(C)=O)CC3)c2)ncc1Cl`, the IC50 in data set [1] was determined as 9.5 nM; in [3] it was 225 nM. This compound also yielded a t1/2 in data set [2] of less than 1 min.
In the case of `CCC(=O)Nc1ccccc1Oc1nc(Nc2ccc(N3CCN(C)CC3)cc2)ncc1Cl`, the IC50 in [1] and in [4] was more than 10000 nM throughout.
Consider `C=CC(=O)Nc1ccccc1Nc1nc(Nc2ccc(N3CCN(C)CC3)cc2)ncc1Cl`, for which the half-maximal inhibitory concentration (IC50) came out at 142 nM in [1], 125 nM in data set [5] and 1090 nM in data set [3]. The compound further gave a t1/2 in data set [2] of 10.8 min. Further, the Ki in data set [5] was determined as 160 nM. Also, in data set [6], the Kinact worked out at 1.1 ×10⁻³ /s.
For `C=CC(=O)Oc1ccccc1Nc1nc(Nc2ccc(N3CCN(C)CC3)cc2)ncc1Cl`, the results for the IC50 in [1] and in data set [3] were 16 nM and 277 nM, respectively. In data set [2], this compound yielded a t1/2 of 5.7 min.
For `C=CC(=O)Nc1ccccc1Oc1nc(Nc2ccc(N3CCN(C)CC3)cc2)ncc1Cl`, the IC50 in data set [1] amounted to 78 nM; in data set [5] it was 360 nM; in [3], 7000 nM. For the same compound, the t1/2 in [2] stood at 6.1 min. Further, the outcome in data set [7] was Active.
As to `C=CC(=O)Nc1ccccc1Oc1nc(Nc2ccc(N3CCN(C)CC3)cc2)ncc1C1CC1`, the IC50 in [1] turned out to be 763 nM; in data set [3] it was 5600 nM. For the same compound, the t1/2 in [2] was found to be 12.8 min.
`CCC(=O)Nc1ccccc1Nc1nc(Nc2ccc(N3CCN(C)CC3)cc2)ncc1Cl`: the inhibition result in [8], in data set [9], in data set [10], in data set [11] and in data set [12] was “Active” in each case.
For `C=CC(=O)Oc1ccccc1Nc1nc(Nc2ccc(N3CCOCC3)cc2)ncc1Cl`, the concentration for half-maximal inhibition (IC50) in data set [1] turned out to be 8.9 nM; in data set [3], 361 nM. This compound yielded a t1/2 in [2] of 3.8 min.
The corresponding values for `C=CC(=O)Nc1ccccc1Oc1nc(Nc2ccc(N3CCN(C)CC3)cc2)ncc1OC` are 1300 nM, 1670 nM and 15.3 min.
As for `C=CC(=O)Nc1ccccc1-n1ccc2cnc(Nc3ccc(N4CCN(C)CC4)cc3)nc21`, the values for the IC50 in data set [1] and in data set [3] were 6810 nM and more than 10000 nM, respectively. This compound also returned a t1/2 in data set [2] of 10.5 min.
Regarding `C=CC(=O)Oc1ccccc1Nc1nc(Nc2cccc(N3CCOCC3)c2)ncc1Cl`, the concentration for half-maximal inhibition (IC50) in data set [1] amounted to 11 nM; in [3], 736 nM. Also, in data set [2], the t1/2 is given as 23 min.
`C=CC(=O)Nc1ccccc1Sc1nc(Nc2ccc(N3CCN(C)CC3)cc2)ncc1Cl`: the IC50 in data set [1] worked out at 2480 nM.
`C=CC(=O)Nc1ccccc1Oc1nc(Nc2cnn(C)c2)ncc1Cl`: the figures for the IC50 in data set [1] and in data set [3] were 9.8 nM and 3140 nM, respectively. This compound showed a t1/2 in data set [2] of 8.1 min.
With `C=CC(=O)Nc1ccccc1Oc1nc(Nc2ccc(N3CCN(C)CC3)cc2)nc(N)c1Cl`, in data set [1], the IC50 was more than 10000 nM.
Consider `C=CC(=O)Nc1ccccc1Oc1nc(Nc2ccc(N3CCN(C)CC3)cc2)ncc1C`, for which the IC50 in data set [1] was determined as 1630 nM; in [3], 9230 nM. The compound also came in with a t1/2 in [2] of 8.8 min.
With `C=CC(=O)Nc1ccc(Oc2nc(Nc3ccc(N4CCN(C)CC4)cc3)nc3[nH]ccc23)cc1`, the IC50 in data set [4] worked out at 34 nM.
Take `C=CC(=O)Nc1ccccc1Oc1nc(Nc2cnn(CCOC)c2)ncc1Cl`: the IC50 in data set [1] stood at 8.5 nM; in data set [5] it was 7.6 nM; in data set [3], 90.3 nM. The compound further gave a t1/2 in data set [2] of 6.9 min.
On to `C=CC(=O)Nc1ccccc1Oc1ccnc(Nc2ccc(N3CCN(C)CC3)cc2)n1`, for which the IC50 in data set [1] was 4470 nM.
As for `C=CC(=O)Nc1ccccc1Oc1nc(Nc2cnn(C(F)F)c2)ncc1Cl`, the IC50 in [1] was determined as 26 nM; in data set [3] it was 242 nM. In data set [2], this compound yielded a t1/2 of 4.2 min.
Take `C=CC(=O)Oc1ccccc1Nc1nc(Nc2ccc(N3CCN(C)CC3)cc2OC)ncc1Cl`: in data set [4], the IC50 turned out to be 342 nM.
For `C=CC(=O)Nc1cc(NC(C)=O)ccc1Oc1nc(Nc2ccc(N3CCN(C)CC3)cc2)ncc1Cl`, the IC50 was determined as 4810 nM in data set [1] and 1640 nM in data set [4].
For `CN1CCN(c2ccc(Nc3ncc(Cl)c(Oc4ccccc4NC(=O)CCl)n3)cc2)CC1`, the 50% inhibitory concentration (IC50) is 2500 nM in data set [1], 25 nM in data set [4] and more than 10000 nM in [3]. In data set [2], this compound gave a t1/2 of 3 min.
In the case of `C=CC(=O)Nc1ccccc1Oc1nc(Nc2cnn(C3CCOCC3)c2)ncc1Cl`, the values for the half-inhibitory concentration (IC50) in data set [1] and in [3] were 8.2 nM and 4620 nM, respectively. The same compound displayed a t1/2 in data set [2] of 4 min.
With `COc1cc(O)c2c(c1)/C=C/C[C@H](O)[C@H](O)C(=O)/C=C\C[C@H](C)OC2=O`, the values for the half-inhibitory concentration (IC50) in [1] and in [3] were 2.9 nM and 738 nM, respectively. In addition, the inhibition result in data set [13] is “Active”.
